Measured values published in ChEMBL document CHEMBL3992553, “New nitrofurans amenable by isocyanide multicomponent chemistry are active against multidrug-resistant and poly-resistant Mycobacterium tuberculosis” (Bioorg Med Chem, 2017).
In brackets after ≈: the same amount, converted by molar mass.

system: Staphylococcus aureus; experiment: Antibacterial activity against methicillin-resistant Staphylococcus aureus DSM 11822 after 18 hrs; type: functional; conditions: DSM 11822, 18 h
Procedure, shortened: (§1)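 Broth microdilution MIC. Gram-negatives grown overnight at 37 °C in Müller-Hinton broth + 1% glucose, pH 7.2; Gram-positives in trypticase soy broth with yeast extract, pH 7.2. Inoculum 5×10^5 cfu/mL final. Serial dilutions from 100 µM down to 0.2 µM, DMSO ≤1%. 18 h at 37 °C, moist; OD600. MIC = lowest concentration completely suppressing growth.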

SMILES	MIC [µM]
CC1(C(=O)NC2CCCCC2)CCC(=O)N1/N=C/c1ccc([N+](=O)[O-])o1 (stereo unspecified)	> 100
CC1(C(=O)NC2CCCCC2)CN(S(=O)(=O)c2ccccc2[N+](=O)[O-])CC(=O)N1/N=C/c1ccc([N+](=O)[O-])o1 (stereo unspecified)	100 (≈ 56.3 µg/mL)
CC1(C(=O)NC2CCCCC2)CCCC(=O)N1/N=C/c1ccc([N+](=O)[O-])o1 (stereo unspecified)	100 (≈ 37.6 µg/mL)

system: Staphylococcus aureus; experiment: Antibacterial activity against methicillin-resistant Staphylococcus aureus RKI 11-02670 after 18 hrs; type: functional; conditions: RKI 11-02670, 18 h; procedure, shortened: as §1

SMILES	EC50 [µM]	MIC [µM]
CC1(C(=O)NC2CCCCC2)CCC(=O)N1/N=C/c1ccc([N+](=O)[O-])o1 (stereo unspecified)	79	≥ 100
CC1(C(=O)NC2CCCCC2)CN(S(=O)(=O)c2ccccc2[N+](=O)[O-])CC(=O)N1/N=C/c1ccc([N+](=O)[O-])o1 (stereo unspecified)	75	100 (≈ 56.3 µg/mL)
CC1(C(=O)NC2CCCCC2)CCCC(=O)N1/N=C/c1ccc([N+](=O)[O-])o1 (stereo unspecified)	70	100 (≈ 37.6 µg/mL)

system: Enterococcus faecium; experiment: Antibacterial activity against Enterococcus faecium DSM 20477 after 18 hrs; type: functional; conditions: DSM 20477, 18 h; procedure, shortened: as §1

SMILES	MIC [µM]
CC1(C(=O)NC2CCCCC2)CCC(=O)N1/N=C/c1ccc([N+](=O)[O-])o1 (stereo unspecified)	> 100
CC1(C(=O)NC2CCCCC2)CN(S(=O)(=O)c2ccccc2[N+](=O)[O-])CC(=O)N1/N=C/c1ccc([N+](=O)[O-])o1 (stereo unspecified)	> 100
CC1(C(=O)NC2CCCCC2)CCCC(=O)N1/N=C/c1ccc([N+](=O)[O-])o1 (stereo unspecified)	> 100

system: Acinetobacter baumannii; experiment: Antibacterial activity against Acinetobacter baumannii DSM 30007 after 18 hrs; type: functional; conditions: DSM 30007, 18 h; procedure, shortened: as §1

SMILES	MIC [µM]
CC1(C(=O)NC2CCCCC2)CN(S(=O)(=O)c2ccccc2[N+](=O)[O-])CC(=O)N1/N=C/c1ccc([N+](=O)[O-])o1 (stereo unspecified)	> 100
CC1(C(=O)NC2CCCCC2)CCCC(=O)N1/N=C/c1ccc([N+](=O)[O-])o1 (stereo unspecified)	> 100

system: Escherichia coli; experiment: Growth inhibition of Escherichia coli DSM 1116 at 100 uM after 18 hrs relative to control; type: functional; conditions: DSM 1116, 18 h, read-out: GI
Procedure, shortened: (§2)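 Gram-negative culture grown overnight at 37 °C in Müller-Hinton broth + 1% glucose, pH 7.2, then tested at 5×10^5 cfu/mL final. Compound at 100 µM from DMSO stock, DMSO ≤1%. Incubated 18 h at 37 °C under moist conditions. OD600 read; value reported as % growth inhibition.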

SMILES	inhibition of growth at 100 µM [%]
CC1(C(=O)NC2CCCCC2)CCC(=O)N1/N=C/c1ccc([N+](=O)[O-])o1 (stereo unspecified)	85
CC1(C(=O)NC2CCCCC2)CN(S(=O)(=O)c2ccccc2[N+](=O)[O-])CC(=O)N1/N=C/c1ccc([N+](=O)[O-])o1 (stereo unspecified)	88
CC1(C(=O)NC2CCCCC2)CCCC(=O)N1/N=C/c1ccc([N+](=O)[O-])o1 (stereo unspecified)	81

system: Pseudomonas aeruginosa; experiment: Growth inhibition of Pseudomonas aeruginosa PA7 DSM 24068 at 100 uM after 18 hrs relative to control; type: functional; conditions: PA7 DSM 24068, 18 h, read-out: GI; procedure, shortened: as §2

SMILES	inhibition of growth at 100 µM [%]
CC1(C(=O)NC2CCCCC2)CCC(=O)N1/N=C/c1ccc([N+](=O)[O-])o1 (stereo unspecified)	90
CC1(C(=O)NC2CCCCC2)CN(S(=O)(=O)c2ccccc2[N+](=O)[O-])CC(=O)N1/N=C/c1ccc([N+](=O)[O-])o1 (stereo unspecified)	85
CC1(C(=O)NC2CCCCC2)CCCC(=O)N1/N=C/c1ccc([N+](=O)[O-])o1 (stereo unspecified)	88

system: Klebsiella pneumoniae; experiment: Antibacterial activity against Klebsiella pneumoniae DSM 11678 after 18 hrs; type: functional; conditions: DSM 11678, 18 h; procedure, shortened: as §1

SMILES	MIC [µM]
CC1(C(=O)NC2CCCCC2)CN(S(=O)(=O)c2ccccc2[N+](=O)[O-])CC(=O)N1/N=C/c1ccc([N+](=O)[O-])o1 (stereo unspecified)	> 100
CC1(C(=O)NC2CCCCC2)CCCC(=O)N1/N=C/c1ccc([N+](=O)[O-])o1 (stereo unspecified)	> 100

system: Mycobacterium tuberculosis; experiment: Antimycobacterial activity against Mycobacterium tuberculosis H37Rv after 7 days by REMA; type: functional; conditions: 168 h
Procedure, shortened: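 REMA. 3-week H37Rv culture (2nd generation on Löwenstein–Jensen) vortexed with glass beads, set to 1.0 McFarland in 7H9, diluted 20-fold in 7H9 + OADC. 2-fold dilutions, final 1.6–400 µg/mL, 200 µL wells. 7 days at 35 °C, then resazurin 18 h. Fluorescence ex 520/em 590. MIC where signal plateaued or matched the 1% population control (t test).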

SMILES	MIC [µM]
CC1(C(=O)NC2CCCCC2)CCC(=O)N1/N=C/c1ccc([N+](=O)[O-])o1 (stereo unspecified)	70 (≈ 25.4 µg/mL)
CC1(C(=O)NC2CCCCC2)CN(S(=O)(=O)c2ccccc2[N+](=O)[O-])CC(=O)N1/N=C/c1ccc([N+](=O)[O-])o1 (stereo unspecified)	22 (≈ 12.4 µg/mL)
CC1(C(=O)NC2CCCCC2)CCCC(=O)N1/N=C/c1ccc([N+](=O)[O-])o1 (stereo unspecified)	33 (≈ 12.4 µg/mL)

system: not listed separately; experiment: (§3) Cytotoxicity against mouse L929 cells assessed as reduction in cell viability after 5 days by WST1 assay; type: cell-based; conditions: mouse, L929 cells
Procedure, shortened: (§4)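 KB-3-1 or L929 cells, 1500 per well, in DMEM + 5% FBS. Exposed to serially diluted compound for 5 days. WST-1 added, plates incubated at 37 °C (20 min for KB-3-1), absorbance read at 450 nm (reference 600 nm). Viability given as % of controls.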

SMILES	IC90 at 120 h [µM]
CC1(C(=O)NC2CCCCC2)CN(S(=O)(=O)c2ccccc2[N+](=O)[O-])CC(=O)N1/N=C/c1ccc([N+](=O)[O-])o1 (stereo unspecified)	> 100
CC1(C(=O)NC2CCCCC2)CCCC(=O)N1/N=C/c1ccc([N+](=O)[O-])o1 (stereo unspecified)	> 100

system: L929; experiment: as §3; type: cell-based; conditions: Mus musculus, L929, 120 h; procedure, shortened: as §4

SMILES	IC50 [µM]
CC1(C(=O)NC2CCCCC2)CN(S(=O)(=O)c2ccccc2[N+](=O)[O-])CC(=O)N1/N=C/c1ccc([N+](=O)[O-])o1 (stereo unspecified)	22.9 to 100
CC1(C(=O)NC2CCCCC2)CCCC(=O)N1/N=C/c1ccc([N+](=O)[O-])o1 (stereo unspecified)	50 to 50.2

system: not listed separately; experiment: (§5) Cytotoxicity against human KB-3-1 cells assessed as reduction in cell viability after 5 days by WST1 assay; type: cell-based; conditions: human, KB-3-1 cells; procedure, shortened: as §4

SMILES	IC90 at 120 h [µM]
CC1(C(=O)NC2CCCCC2)CN(S(=O)(=O)c2ccccc2[N+](=O)[O-])CC(=O)N1/N=C/c1ccc([N+](=O)[O-])o1 (stereo unspecified)	> 100
CC1(C(=O)NC2CCCCC2)CCCC(=O)N1/N=C/c1ccc([N+](=O)[O-])o1 (stereo unspecified)	100

system: KB 3-1; experiment: as §5; type: cell-based; conditions: Homo sapiens, KB 3-1, 120 h; procedure, shortened: as §4

SMILES	IC50 [µM]
CC1(C(=O)NC2CCCCC2)CN(S(=O)(=O)c2ccccc2[N+](=O)[O-])CC(=O)N1/N=C/c1ccc([N+](=O)[O-])o1 (stereo unspecified)	26.7 to 27
CC1(C(=O)NC2CCCCC2)CCCC(=O)N1/N=C/c1ccc([N+](=O)[O-])o1 (stereo unspecified)	61

system: not listed separately; experiment: (§6) Cytotoxicity against human MCF7 cells assessed as reduction in cell viability after 5 days by WST1 assay; type: cell-based; conditions: human, MCF7 cells
Procedure, shortened: (§7)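 MCF-7 cells, 3000 per well, in RPMI + 5% FBS, 0.5% NEAA, 0.5% GlutaMAX and insulin 5 µg/mL. Exposed to serially diluted compound for 5 days. WST-1 incubation 2 h at 37 °C, absorbance read at 450 nm (reference 600 nm). Viability given as % of controls.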

SMILES	IC90 at 120 h [µM]
CC1(C(=O)NC2CCCCC2)CN(S(=O)(=O)c2ccccc2[N+](=O)[O-])CC(=O)N1/N=C/c1ccc([N+](=O)[O-])o1 (stereo unspecified)	> 100
CC1(C(=O)NC2CCCCC2)CCCC(=O)N1/N=C/c1ccc([N+](=O)[O-])o1 (stereo unspecified)	100

system: MCF7; experiment: as §6; type: cell-based; conditions: Homo sapiens, MCF7, 120 h; procedure, shortened: as §7

SMILES	IC50 [µM]
CC1(C(=O)NC2CCCCC2)CN(S(=O)(=O)c2ccccc2[N+](=O)[O-])CC(=O)N1/N=C/c1ccc([N+](=O)[O-])o1 (stereo unspecified)	12
CC1(C(=O)NC2CCCCC2)CCCC(=O)N1/N=C/c1ccc([N+](=O)[O-])o1 (stereo unspecified)	19

system: not listed separately; experiment: Cytotoxicity against human FS4-LTM cells assessed as reduction in cell viability after 24 hrs by WST1 assay; type: cell-based; conditions: Homo sapiens, FS4-LTM, 24 h
Procedure, shortened: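 FS4-LTM conditionally immortalized human fibroblasts, kept without doxycycline for primary-like behaviour, in DMEM + 5% FBS. Exposed to serially diluted compound for 24 h. WST-1 added, plates incubated at 37 °C, absorbance read at 450 nm (reference 600 nm). Viability given as % of controls set to 100%.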

SMILES	IC50 [µM]
CC1(C(=O)NC2CCCCC2)CN(S(=O)(=O)c2ccccc2[N+](=O)[O-])CC(=O)N1/N=C/c1ccc([N+](=O)[O-])o1 (stereo unspecified)	12 to 100
CC1(C(=O)NC2CCCCC2)CCCC(=O)N1/N=C/c1ccc([N+](=O)[O-])o1 (stereo unspecified)	19.3 to 100

same assay, conditions: human, FS4-LTM cells

SMILES	IC90 at 24 h [µM]
CC1(C(=O)NC2CCCCC2)CN(S(=O)(=O)c2ccccc2[N+](=O)[O-])CC(=O)N1/N=C/c1ccc([N+](=O)[O-])o1 (stereo unspecified)	> 100
CC1(C(=O)NC2CCCCC2)CCCC(=O)N1/N=C/c1ccc([N+](=O)[O-])o1 (stereo unspecified)	≥ 100
